# Results reported in ChEMBL document CHEMBL1926556, “Synthesis and biological activities of 2-[(heteroaryl)methyl]imidazolines” (Bioorg Med Chem, 2012).
# Calls of active or inactive are those of the source. The rule behind the calls is not given here.
# What was measured:
# Rattus norvegicus [1] = test: Antihypertensive activity in Wistar rat assessed as inhibition of methoxamine-induced change in blood pressure at 0.1 mg/kg, iv administered 10 mins after 10 ug/kg/min methoxamine challenge; type: functional, organism-based; parameters: dose 0.1 mg/kg
# Procedure, shortened: (§1)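 Male Wistar rats (200–290 g) anaesthetized with i.p. thiopental 70 mg/kg, maintained by thiopental infusion, 36–37 °C. Carotid catheter for BP/HR, jugular line for infusion. Methoxamine i.v. infusion 10 or 20 µg/kg/min began 10 min before 0.1 mg/kg i.v. bolus. Readout is ΔMAP or ΔHR from time 0. Five to seven rats per group; repeated-measures ANOVA.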
# Rattus norvegicus [2] = test: Toxicity in Sprague-Dawley rat assessed as exploratory behavior at 10 to 2000 ug/kg, ip measured after 30 mins; type: organism-based; details: in vivo, 0.5 h
# Rattus norvegicus [3] = test: Toxicity in Sprague-Dawley rat assessed as subdued state at 10 to 2000 ug/kg, ip measured after 30 mins; type: organism-based; details: in vivo, 0.5 h
# Procedure, shortened: (§2)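 Male Sprague–Dawley rats (250–270 g) were handled by the experimenter one day before testing. Compound was dissolved in sterile saline and given i.p. If no loss of righting reflex occurred after 5 min, the dose was repeated, up to 2000 µg/kg cumulative. Animals were watched for righting reflex, locomotion, motor coordination and behaviour. Righting reflex was scored at 30 min.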
# [4] = molecular target: T1, Adrenergic receptor alpha-2 (Rattus norvegicus, UniProt P22086+P19328+P22909); test: Displacement of […] from adrenoceptor alpha2 in Sprague-Dawley rat brain membranes after 45 mins by scintillation counting; type: cell membranes, Membrane
# T1 sequence (P22086 whole entry): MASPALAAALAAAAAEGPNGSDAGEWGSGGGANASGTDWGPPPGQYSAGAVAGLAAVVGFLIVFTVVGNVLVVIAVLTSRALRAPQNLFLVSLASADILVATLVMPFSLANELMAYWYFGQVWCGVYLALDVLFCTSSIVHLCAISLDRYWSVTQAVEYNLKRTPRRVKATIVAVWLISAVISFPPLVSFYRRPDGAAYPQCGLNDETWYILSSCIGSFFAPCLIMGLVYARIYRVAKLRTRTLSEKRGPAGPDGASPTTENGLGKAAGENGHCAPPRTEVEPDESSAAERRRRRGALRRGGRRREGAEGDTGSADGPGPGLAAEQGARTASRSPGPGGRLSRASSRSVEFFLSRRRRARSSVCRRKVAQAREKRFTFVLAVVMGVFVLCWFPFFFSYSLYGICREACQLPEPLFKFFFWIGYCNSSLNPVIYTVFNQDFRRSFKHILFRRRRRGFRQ
# T1 sequence (P19328 whole entry): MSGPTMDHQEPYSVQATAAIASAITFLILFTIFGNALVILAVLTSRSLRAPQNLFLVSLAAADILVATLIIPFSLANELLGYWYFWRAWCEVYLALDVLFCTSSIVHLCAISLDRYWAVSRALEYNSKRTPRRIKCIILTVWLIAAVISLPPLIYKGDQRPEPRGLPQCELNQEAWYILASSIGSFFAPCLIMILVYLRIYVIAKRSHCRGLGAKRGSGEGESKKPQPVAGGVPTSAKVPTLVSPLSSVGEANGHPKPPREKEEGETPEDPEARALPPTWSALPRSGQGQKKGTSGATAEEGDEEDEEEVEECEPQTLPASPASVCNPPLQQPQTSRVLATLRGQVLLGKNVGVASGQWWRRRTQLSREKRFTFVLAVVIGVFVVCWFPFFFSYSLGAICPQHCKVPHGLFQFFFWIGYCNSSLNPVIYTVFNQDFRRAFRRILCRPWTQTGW
# T1 sequence (P22909 whole entry): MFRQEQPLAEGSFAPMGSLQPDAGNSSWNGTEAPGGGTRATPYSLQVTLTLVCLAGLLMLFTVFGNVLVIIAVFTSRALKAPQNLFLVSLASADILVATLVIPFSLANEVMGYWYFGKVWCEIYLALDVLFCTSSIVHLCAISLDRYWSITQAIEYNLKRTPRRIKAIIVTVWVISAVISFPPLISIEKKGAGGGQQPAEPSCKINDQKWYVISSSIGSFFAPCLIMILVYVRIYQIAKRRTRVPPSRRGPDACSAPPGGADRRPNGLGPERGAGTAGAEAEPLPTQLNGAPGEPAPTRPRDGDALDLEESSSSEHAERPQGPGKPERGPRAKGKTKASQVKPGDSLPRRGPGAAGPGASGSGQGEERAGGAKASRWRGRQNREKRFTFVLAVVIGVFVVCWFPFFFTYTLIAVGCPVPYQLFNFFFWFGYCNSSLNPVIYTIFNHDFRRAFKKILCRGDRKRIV
# Procedure, shortened: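 Crude P2 membranes from male Sprague–Dawley rat brain (250–280 g), 0.2–0.3 mg protein. Radioligand 1 nM: [3H]2BFI for I2, [3H]prazosin for α1, [3H]RX821002 for α2. Non-specific binding defined by 10 µM BU224 (I2), 10 µM phenylephrine (α1) or 10 µM rauwolscine (α2). 11 concentrations from 0.01 nM to 100 µM, triplicate, 45 min at RT. Filtration and scintillation counting; Ki by Cheng–Prusoff.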
# Rattus norvegicus [5] = test: Toxicity in Sprague-Dawley rat assessed as still state at 10 to 2000 ug/kg, ip measured after 30 mins; type: organism-based; details: in vivo, 0.5 h; procedure, shortened: as §2
# Rattus norvegicus [6] = test: Antihypertensive activity in Wistar rat assessed as inhibition of methoxamine-induced change in blood pressure at 0.1 mg/kg, iv administered 10 mins after 20 ug/kg/min methoxamine challenge; type: functional, organism-based; parameters: dose 0.1 mg/kg; procedure, shortened: as §1
# Rattus norvegicus [7] = test: Antihypertensive activity in Wistar rat assessed as inhibition of methoxamine-induced change in heart rate at 0.1 mg/kg, iv administered 10 mins after 20 ug/kg/min methoxamine challenge; type: functional, organism-based; parameters: dose 0.1 mg/kg; procedure, shortened: as §1
# Rattus norvegicus [8] = test: Antihypertensive activity in Wistar rat assessed as inhibition of methoxamine-induced change in heart rate at 0.1 mg/kg, iv co-administered with 10 ug/kg/min methoxamine challenge; type: functional, organism-based; parameters: dose 0.1 mg/kg; procedure, shortened: as §1
# Rattus norvegicus [9] = test: Anxiolytic activity in Sprague-Dawley rat assessed as loss of righting reflex at 500 ug/kg, ip measured after 30 mins; type: functional, organism-based; procedure, shortened: as §2
# Rattus norvegicus [10] = test: Antihypertensive activity in Wistar rat assessed as inhibition of methoxamine-induced change in heart rate at 0.1 mg/kg, iv co-administered with 20 ug/kg/min methoxamine challenge; type: functional, organism-based; parameters: dose 0.1 mg/kg; procedure, shortened: as §1
# Rattus norvegicus [11] = test: Toxicity in Sprague-Dawley rat assessed as calm behavior at 10 to 2000 ug/kg, ip measured after 30 mins; type: organism-based; details: in vivo, 0.5 h
# Rattus norvegicus [12] = test: Anxiolytic activity in Sprague-Dawley rat assessed as loss of righting reflex at 1000 ug/kg, ip measured after 30 mins; type: functional, organism-based; procedure, shortened: as §2
# Rattus norvegicus [13] = test: Antihypertensive activity in Wistar rat assessed as inhibition of methoxamine-induced change in blood pressure at 0.1 mg/kg, iv administered 10 mins after methoxamine challenge; type: functional; procedure, shortened: as §1
# Rattus norvegicus [14] = test: Antihypertensive activity in Wistar rat assessed as inhibition of methoxamine-induced change in heart rate at 0.1 mg/kg, iv administered 10 mins after methoxamine challenge; type: functional; procedure, shortened: as §1
# Rattus norvegicus [15] = test: Toxicity in Sprague-Dawley rat assessed as reduced motor co-ordination at 10 to 2000 ug/kg, ip measured within 5 to 8 mins; type: organism-based; details: in vivo; procedure, shortened: as §2
# Rattus norvegicus [16] = test: Anxiolytic activity in Sprague-Dawley rat assessed as loss of righting reflex at 10 ug/kg, ip measured after 30 mins; type: functional, organism-based; procedure, shortened: as §2
# Rattus norvegicus [17] = test: Anxiolytic activity in Sprague-Dawley rat assessed as loss of righting reflex at 2000 ug/kg, ip measured after 30 mins; type: functional, organism-based; procedure, shortened: as §2
Compound,Activity (Rattus norvegicus [1]),Activity (Rattus norvegicus [2]),Activity (Rattus norvegicus [3]),Ki [4] [nM],Activity (Rattus norvegicus [5]),Activity (Rattus norvegicus [6]),Activity (Rattus norvegicus [7]),Activity (Rattus norvegicus [8]),Activity (Rattus norvegicus [9]),Activity (Rattus norvegicus [10]),Activity (Rattus norvegicus [11]),Activity (Rattus norvegicus [12]),Activity (Rattus norvegicus [13]) [mmHg],Activity (Rattus norvegicus [14]) [bpm],Activity (Rattus norvegicus [15]),Activity (Rattus norvegicus [16]),Activity (Rattus norvegicus [17])
Cl.Clc1cccc2cnn(CC3=NCCN3)c12,inactive,Non-toxic,Non-toxic,6.4,Non-toxic,inactive,inactive,Active,inactive,Active,Non-toxic,Active,-47.7,-131.8,Toxic,inactive,Active
Cl.c1ccc2c(c1)cnn2CC1=NCCN1,,,,18.5,,,,,,,,,,,,,
Cc1cccc2cnn(CC3=NCCN3)c12.Cl,,,,607,,,,,,,,,,,,,
